The test system of data set [1] is NCI-H460. Nature of the data set: Cytotoxicity against human NCI-H460 cells after 3 days by cell counting analysis. Type of data set: functional, cell-based. The conditions noted are these: NCI-H460, 72 h. The gist of the method:
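NCI-H460 cells in RPMI-1640 with 10% FCS are seeded at 8 × 10⁴ per 35-mm dish and exposed to compound (DMSO at most 1%) 24 h later. Cells are harvested after 72 h, trypsinized and counted with a Coulter counter. IC50 is derived by linear regression of log concentration versus logit.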

The nature of data set [2]: Cytotoxicity against RAOSMC after 3 days by cell counting analysis. Conditions: Rattus norvegicus, 72 h. In short, it runs like this: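 Primary aortic SMCs from male Sprague–Dawley rats, passages 4–10, are seeded at 2 × 10⁵ per 35-mm dish in DMEM with 10% FCS. After 24 h they are arrested in 0.4% FCS for 72 h, then given 10% FCS plus compound (DMSO at most 1%) for 72 h at 37 °C. Cells are trypsinized and counted with a Coulter counter. IC50 is obtained by linear regression of log concentration versus logit.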

The test system of a further data set is Mus musculus. Nature of the data set: Toxicity in human […] cells xenografted in athymic Swiss nude mouse at 16.9 mg/kg, iv administered 2 days after tumor implantation for every 4th day for four times. It is filed as organism-based. Set-up: dose 16.9 mg/kg, route intravenous. Conditions: in vivo, 48 h. A general note: A xenograft is tissue or cells of one species grown in another, often human tumour cells in immunodeficient mice.

In data set [3] the test system is NCI-H460. Nature of the data set: Antitumor activity against human NCI-H460 cells xenografted in athymic Swiss nude mouse assessed as tumor growth inhibition at 16.9 mg/kg, iv administered 2 days after tumor implantation for every 4th day for four times. Type of data set: functional, organism-based. Set-up: dose 16.9 mg/kg. The gist of the method: (§1)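 NCI-H460 tumor fragments are implanted s.c. in both flanks of athymic nude mice on day 0. Dosing is i.v. on days 2, 6, 10 and 14 (q4dx4) in 10% DMSO in water, with vehicle-only controls. Tumor diameters are measured twice weekly by caliper. Tumor weight in treated mice is compared with controls by unpaired two-tailed Student's t-test.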

Data set [4] deals with DNA topoisomerase 2-alpha (Homo sapiens) (UniProt P11388). Put plainly: Inhibition of topoisomerase 2-mediated relaxation of supercoiled pRYG DNA at 0.1 uM after 10 mins using ethidium bromide staining by agarose gel electrophoresis.
Sequence of DNA topoisomerase 2-alpha (Homo sapiens) (P11388 whole entry): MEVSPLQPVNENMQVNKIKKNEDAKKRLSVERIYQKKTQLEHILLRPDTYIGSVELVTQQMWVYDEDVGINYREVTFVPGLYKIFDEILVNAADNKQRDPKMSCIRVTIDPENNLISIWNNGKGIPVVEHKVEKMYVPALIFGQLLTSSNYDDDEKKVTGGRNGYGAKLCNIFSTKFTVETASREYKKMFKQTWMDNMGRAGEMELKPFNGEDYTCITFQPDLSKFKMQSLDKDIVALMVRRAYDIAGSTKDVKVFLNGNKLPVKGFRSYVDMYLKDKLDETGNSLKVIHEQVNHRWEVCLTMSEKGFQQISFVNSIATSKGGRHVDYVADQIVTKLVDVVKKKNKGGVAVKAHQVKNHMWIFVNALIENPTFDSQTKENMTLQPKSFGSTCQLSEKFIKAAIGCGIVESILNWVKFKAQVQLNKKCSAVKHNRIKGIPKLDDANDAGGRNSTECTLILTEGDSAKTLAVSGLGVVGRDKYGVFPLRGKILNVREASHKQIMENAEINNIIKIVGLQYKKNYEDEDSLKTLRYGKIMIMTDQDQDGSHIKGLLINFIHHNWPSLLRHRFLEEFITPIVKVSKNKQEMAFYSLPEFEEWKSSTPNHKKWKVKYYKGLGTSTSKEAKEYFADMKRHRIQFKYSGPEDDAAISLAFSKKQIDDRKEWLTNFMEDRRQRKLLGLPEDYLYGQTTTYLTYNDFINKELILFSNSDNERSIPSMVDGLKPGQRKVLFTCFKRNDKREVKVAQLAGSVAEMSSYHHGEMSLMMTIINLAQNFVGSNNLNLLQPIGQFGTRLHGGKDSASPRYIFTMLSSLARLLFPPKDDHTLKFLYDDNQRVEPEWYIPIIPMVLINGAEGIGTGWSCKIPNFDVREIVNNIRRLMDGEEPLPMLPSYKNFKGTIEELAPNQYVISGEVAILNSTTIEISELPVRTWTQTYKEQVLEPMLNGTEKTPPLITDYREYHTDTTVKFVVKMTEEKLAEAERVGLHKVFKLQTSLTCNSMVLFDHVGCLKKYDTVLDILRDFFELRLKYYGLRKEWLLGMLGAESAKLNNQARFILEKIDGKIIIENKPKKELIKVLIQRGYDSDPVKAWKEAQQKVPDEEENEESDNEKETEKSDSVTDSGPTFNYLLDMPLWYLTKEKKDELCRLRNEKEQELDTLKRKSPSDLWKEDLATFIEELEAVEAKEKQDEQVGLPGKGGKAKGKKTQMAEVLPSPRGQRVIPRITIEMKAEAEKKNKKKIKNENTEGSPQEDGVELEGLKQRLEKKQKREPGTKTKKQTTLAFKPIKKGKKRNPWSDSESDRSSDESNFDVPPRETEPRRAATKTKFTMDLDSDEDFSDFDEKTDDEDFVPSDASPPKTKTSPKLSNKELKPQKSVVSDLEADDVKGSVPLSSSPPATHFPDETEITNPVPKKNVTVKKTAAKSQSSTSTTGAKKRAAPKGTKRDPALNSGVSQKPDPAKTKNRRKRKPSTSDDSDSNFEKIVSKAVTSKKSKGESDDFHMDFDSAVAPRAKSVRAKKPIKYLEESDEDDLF
The test system of data set [5] is NCI-H460. Nature of the data set: Cell cycle arrest in human NCI-H460 cells assessed as accumulation at S phase at IC50 after 20 hrs using propidium Iodide staining by flow cytometry in presence of 10% fetal calf serum. It is filed as functional. In short, it runs like this: (§2)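 NCI-H460 cells are seeded at 2 × 10⁵ per 35-mm dish in RPMI with 10% FCS. After 24 h they are serum-starved in 0.4% FCS for 2 days, then restimulated with 10% FCS with or without compound at 37 °C. Cells are trypsinized, fixed in 62% ethanol and stained 30 min in the dark (5 µg/mL propidium iodide, RNase, 1% NP-40).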

The test system of data set [6] is NCI-H460. Nature of the data set: Cell cycle arrest in human NCI-H460 cells assessed as accumulation at G2/M phase at IC50 after 20 hrs using propidium Iodide staining by flow cytometry in presence of 10% fetal calf serum. It is filed as functional. The gist of the method: as §2
In data set [7] the test system is NCI-H460. Nature of the data set: Cell cycle arrest in human NCI-H460 cells assessed as accumulation at G0/G1 phase at IC50 after 20 hrs using propidium Iodide staining by flow cytometry in presence of 10% fetal calf serum. It is filed as functional. The gist of the method: as §2
Background: Flow cytometry measures light scatter and fluorescence of single cells or particles in a stream.

The subject of data set [8] is NCI-H460. Nature of the data set: Cell cycle arrest in human NCI-H460 cells assessed as accumulation at sub-G0/G1 phase at IC50 after 20 hrs using propidium Iodide staining by flow cytometry in presence of 10% fetal calf serum. Type of data set: functional, cell-based.
The next data set relates to Nucleic Acid. Nature of the data set: Binding affinity to supercoiled pRYG DNA at 0.1 uM after 10 mins by agarose gel electrophoresis. Type of data set: nucleic-acid assay.
Data set [9] relates to NCI-H460. Put plainly: Antitumor activity against human NCI-H460 cells xenografted in athymic Swiss nude mouse assessed as tumor growth inhibition at 10 mg/kg, iv administered 2 days after tumor implantation for every 4th day for four times. Set-up: dose 10 mg/kg. Type of data set: functional, organism-based. The gist of the method: as §1
For data set [10], the system named is NCI-H460. Put plainly: Selectivity ratio of IC50 for rat SMC to IC50 for human NCI-H460 cells.

Each structure is given as a SMILES string. pIC50: −log10 of the molar value. Activity calls are given as the source filed them. No cut-off for these calls is given here.

Regarding `O=C1C(c2cccs2)=C(c2cccs2)C(=O)N1CCNCCCNCCN1C(=O)C(c2cccs2)=C(c2cccs2)C1=O`, the results for the pIC50 (with NCI-H460 [1]; in data set [2]) were 5.37 and 5.89, respectively.
`Cn1ccc2c3ccoc3c3c(c21)C(=O)N(CCNCCCNCCN1C(=O)c2c(c4c(ccn4C)c4ccoc24)C1=O)C3=O`: the pIC50 with NCI-H460 [1] was 8.52; in [2], 7.05. The Activity entry in the data set on Mus musculus is reported as “Non-toxic”; in the data set with NCI-H460 [5], 10.56%; with NCI-H460 [6], 12.81%; with NCI-H460 [7] it was 76.63%. For the same molecule, the TGI entry in the data set with NCI-H460 [3] was “Active”. The inhibition result in data set [4] is “Active”. Moreover, in the data set with NCI-H460 [8], the outcome was inactive. Also, in the data set with Nucleic Acid, the outcome was Active. The TGI entry with NCI-H460 [9] is “inactive”.
Consider `O=C1C(c2ccccc2)=C(c2ccccc2)C(=O)N1CCNCCCNCCN1C(=O)C(c2ccccc2)=C(c2ccccc2)C1=O`, for which the results for the pIC50 (in the data set with NCI-H460 [1]; in data set [2]) were 5.92 and 6.21, respectively.
As to `Cn1cccc1C1=C(c2c[nH]c3ccccc23)C(=O)N(CCNCCCNCCN2C(=O)C(c3c[nH]c4ccccc34)=C(c3cccn3C)C2=O)C1=O`, the pIC50 in the data set with NCI-H460 [1] is 5.41; in data set [2] it was 4.78.
For `O=C1C(c2ccccc2)=C(c2c[nH]c3ccccc23)C(=O)N1CCNCCCNCCN1C(=O)C(c2ccccc2)=C(c2c[nH]c3ccccc23)C1=O` the same measures were 5.41 and 6.00.
For `O=C1c2cccc3cccc(c23)C(=O)N1CCNCCCNCCN1C(=O)c2cccc3cccc(c23)C1=O` [ELINAFIDE], the “Ratio IC50” value in the data set on NCI-H460 [10] came out at 1.5. For the same molecule, the pIC50 is 8.10 with NCI-H460 [1] and 7.92 in data set [2]. In addition, the inhibition result in [4] was “Active”. The Activity with NCI-H460 [5] is 13.44%; in the data set on NCI-H460 [6] it was 18.15%; with NCI-H460 [7] it was 68.4%. In the data set on NCI-H460 [8], the outcome was inactive. Besides, the result in the data set with Nucleic Acid was Active.
`O=C1c2c(c3ccccc3c3ccccc23)C(=O)N1CCNCCCNCCN1C(=O)c2c(c3ccccc3c3ccccc23)C1=O`: the pIC50 in the data set with NCI-H460 [1] was 6.40; in data set [2] it was 6.64.
With `Cn1cccc1C1=C(c2cccs2)C(=O)N(CCNCCCNCCN2C(=O)C(c3cccs3)=C(c3cccn3C)C2=O)C1=O`, the pIC50 in the data set with NCI-H460 [1] is 5.47; in [2] it was 5.74.
`O=C1C(c2cccs2)=C(c2cccs2)C(=O)N1CCCN1CCN(CCCN2C(=O)C(c3cccs3)=C(c3cccs3)C2=O)CC1`: the pIC50 (with NCI-H460 [1]; in data set [2]) was less than 4.52 in each case.
For `O=C1c2c(c3sccc3c3ccoc23)C(=O)N1CCNCCCNCCN1C(=O)c2c(c3sccc3c3ccoc23)C1=O`, in the data set on NCI-H460 [10], the “Ratio IC50” value came to 500. Besides, the figures for the pIC50 (in the data set with NCI-H460 [1]; in data set [2]) were 7.15 and less than 4.52, respectively.
In the case of `Cn1cccc1C1=C(c2ccco2)C(=O)N(CCNCCCNCCN2C(=O)C(c3ccco3)=C(c3cccn3C)C2=O)C1=O`, the pIC50 was 6.19 in the data set on NCI-H460 [1] and 6.14 in [2].
With `O=C1C(c2cccs2)=C(c2c[nH]c3ccccc23)C(=O)N1CCNCCCNCCN1C(=O)C(c2cccs2)=C(c2c[nH]c3ccccc23)C1=O`, the pIC50 with NCI-H460 [1] is 5.38; in [2] it was 5.33.
Consider `O=C1C(c2ccco2)=C(c2cccs2)C(=O)N1CCNCCCNCCN1C(=O)C(c2ccco2)=C(c2cccs2)C1=O`, for which the pIC50 with NCI-H460 [1] was 6.30; in data set [2] it was 5.46.

The term pIC50 denotes −log10 of the IC50, conventionally taken in molar units. A low value points to a large IC50.
